Data reported in ChEMBL document CHEMBL3425441 (J Med Chem, 2015).

How the values were obtained:
[1] = Cytotoxicity against human U937 cells assessed as cell death after 72 hrs by sulforhodamine B assay; details: U-937, 72 h
[2] = Metabolic stability in rat liver microsomes at 10 uM after 3 hrs by LC/MS analysis; type: ADME; details: read-out: Stability
Mus musculus [3] = assay: Toxicity in C57BL/6 mouse at 200 mg/kg, ip measured over 24 hrs; type: organism-based; parameters: dose 200 mg/kg, route intraperitoneal; details: in vivo
Summary of the method: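 Tolerability: C57BL/6 mice aged 8-10 weeks, n = 3 per cohort, given a single 200 mg/kg i.p. dose formulated at 5 mg/mL in 200 mg/mL HPβCD, pH 5.5. Signs classed as excitatory or depressive and graded mild to severe.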

Serum [4] = assay: Drug uptake in C57/BL6 mouse serum at 25 mg/kg, iv measured after 5 to 6 hrs by LC/MS/MS analysis; type: ADME, organism-based; parameters: dose 25 mg/kg, route intravenous; details: in vivo
Summary of the method: (§1)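 Mouse PK: C57/BL6 mice, n = 2 per cohort per time point, 25 mg/kg given by tail vein injection or oral gavage; formulated at 5 mg/mL in 200 mg/mL HPβCD, pH 5.5. Mice sacrificed at set times, blood collected, EDTA plasma frozen at -80°C. Levels measured by LC/MS/MS (Polar-RP column, formic acid/methanol gradient, negative ESI) against an internal standard.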

U-937 [5] = assay: Induction of apoptosis in human U937 cells assessed as viable cells at 50 uM after 12 hrs by annexin V-FITC/propidium iodide staining-based flow cytometric analysis (reference value: 96%); type: functional; details: U-937, 12 h, read-out: Activity
EL4 = assay: Cytotoxicity against mouse EL4 cells assessed as cell death after 72 hrs by sulforhodamine B assay; type: functional, cell-based; details: EL4, 72 h
Summary of the method: (§2)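 Jurkat plated at 25,000 cells/well; GL-1 and EL4 at 15,000 cells/well. Nine half-log doses, 0.01–100 µM, in triplicate. SRB staining after TCA fixation, absorbance 510 nm. Percent death normalized to a positive death control (100%) and DMSO (0%). Logistic fit gives IC50, mean of three experiments ± s.e.m.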

Serum [6] = assay: Drug uptake in C57/BL6 mouse serum at 25 mg/kg, iv measured after 8 hrs by LC/MS/MS analysis; type: ADME, organism-based; parameters: dose 25 mg/kg, route intravenous; details: in vivo; summary of the method: as §1
[7] = Metal chelating activity of the compound assessed as zinc complex formation after 5 mins by EGTA fluorescence titration Assay; type: physicochemical
U-937 [8] = assay: Induction of apoptosis in human U937 cells assessed as early apoptotic cells at 50 uM after 12 hrs by annexin V-FITC/propidium iodide staining-based flow cytometric analysis (reference value: 2%); type: functional
[9] = Cytotoxicity against dog GL1 cells assessed as cell death after 72 hrs by sulforhodamine B assay; type: functional, cell-based; details: Canis lupus familiaris; summary of the method: as §2
U-937 [10] = assay: Induction of apoptosis in human U937 cells assessed as necrotic cells at 50 uM after 12 hrs by annexin V-FITC/propidium iodide staining-based flow cytometric analysis relative to control; type: functional
[11] = Cytotoxicity against dog OSW cells assessed as cell death after 72 hrs by sulforhodamine B assay; type: functional, cell-based; details: Canis lupus familiaris
U-937 [12] = assay: Induction of apoptosis in human U937 cells assessed as late apoptotic cells at 50 uM after 12 hrs by annexin V-FITC/propidium iodide staining-based flow cytometric analysis (reference value: 2%); type: functional
[13] = Oral bioavailability in C57/BL6 mouse at 25 mg/kg by LC/MS/MS analysis; type: ADME, organism-based; details: in vivo
[14] = target: T1, Caspase-3/Caspase-7 (Homo sapiens) (UniProt P42574+P55210); assay: Activation of Caspase 3/7 in human U937 cells assessed as cleavage of Ac-DEVD-AFC at 30 uM after 16 hrs by fluorescence assay relative to control; type: cell-based; details: U-937
T1 sequence (P42574 whole entry, looked up): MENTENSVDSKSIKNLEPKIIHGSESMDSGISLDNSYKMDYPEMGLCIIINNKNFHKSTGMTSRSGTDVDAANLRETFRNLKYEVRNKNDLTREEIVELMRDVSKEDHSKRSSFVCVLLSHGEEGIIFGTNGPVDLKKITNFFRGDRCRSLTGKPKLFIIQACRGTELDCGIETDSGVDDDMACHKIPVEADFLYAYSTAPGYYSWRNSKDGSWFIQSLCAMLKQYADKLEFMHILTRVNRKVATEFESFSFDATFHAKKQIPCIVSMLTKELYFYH
T1 sequence (P55210 whole entry, looked up): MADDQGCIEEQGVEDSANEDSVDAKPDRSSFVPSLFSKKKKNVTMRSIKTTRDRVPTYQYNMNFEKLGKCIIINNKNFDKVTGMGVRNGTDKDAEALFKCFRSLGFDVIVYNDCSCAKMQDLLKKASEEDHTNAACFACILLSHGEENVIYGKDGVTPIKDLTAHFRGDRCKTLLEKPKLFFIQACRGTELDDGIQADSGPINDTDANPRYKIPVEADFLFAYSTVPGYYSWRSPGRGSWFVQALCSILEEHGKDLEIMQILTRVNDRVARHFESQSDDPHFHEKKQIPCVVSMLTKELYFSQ

Jurkat = assay: Cytotoxicity against human Jurkat cells assessed as cell death after 72 hrs by sulforhodamine B assay; type: functional, cell-based; summary of the method: as §2
[15] = AUC in C57/BL6 mouse at 25 mg/kg, po by LC/MS/MS analysis; type: ADME, organism-based; parameters: dose 25 mg/kg, route oral; details: plasma
[16] = AUC in C57/BL6 mouse at 25 mg/kg, iv by LC/MS/MS analysis; type: ADME, organism-based; parameters: dose 25 mg/kg, route intravenous; details: plasma
Mus musculus [17] = assay: Elimination half life in C57/BL6 mouse at 25 mg/kg, iv and po by LC/MS/MS analysis; type: ADME, organism-based; parameters: dose 25 mg/kg, route oral; details: in vivo
[18] = target: T1, Caspase-3/Caspase-7 (Homo sapiens); assay: Activation of Caspase 3/7 in human U937 cells assessed as cleavage of Ac-DEVD-AFC at 1 uM after 16 hrs by fluorescence assay relative to control; type: cell-based; details: U-937
Summary of the method: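 U-937 cells, 50,000/well in phenol red-free RPMI-1640 with 10% FBS, preincubated 15 h at 37°C. Compound added from a 3x solution in media and tested in six wells. Lysis/caspase buffer contains 20 µM Ac-DEVD-AFC. […] 16 h slopes normalized to 0 h (0%) and staurosporine 16 h (100%).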

Liver microsome = assay: Drug metabolism in rat liver microsomes assessed as formation of N-dealkylated, dihydroxylated and multiple monooxygenated products at 10 uM after 3 hrs by LC/MS analysis; type: ADME
[19] = Elimination half life in dog at 1 mg/kg, iv; type: ADME, organism-based, Canis lupus familiaris; parameters: dose 1 mg/kg, route intravenous; details: in vivo, read-out: beta t1/2 (converted)

Row | remaining at 3 h, 10 µM [2] [%] | Compound | IC50 [1] [µM] | also measured
1 | 48 | CCCc1cc(F)cc(/C=N/NC(=O)CN2CCN(Cc3ccc(F)cc3)CC2)c1O | 7.5 | 
2 | 88 | O=C(CN1CCN(C(=O)c2ccccc2)CC1)N/N=C/c1cc(F)ccc1O | 15.7 | 
3 | 90 | C=CCc1cccc(/C=N/NC(=O)CN2CCN(C(=O)c3ccc(C#N)cc3)CC2)c1O | 13.1 | 
4 | 92 | C=CCc1cc(F)cc(/C=N/NC(=O)CN2CCN(C(=O)c3ccc(F)cc3)CC2)c1O | 8.5 | Activity (Mus musculus [3]): Toxic
5 | 85 | C=CCc1cccc(/C=N/NC(=O)CN2CCN(C(=O)c3ccc(C(F)(F)F)cc3)CC2)c1O |  | 
6 | 89 | C=CCc1cc(F)cc(/C=N/NC(=O)CN2CCN(Cc3ccc(S(N)(=O)=O)cc3)CC2)c1O |  | 
7 | 40 | CCCc1cc(F)cc(/C=N/NC(=O)CN2CCN(Cc3ccc(C(F)(F)F)cc3)CC2)c1O |  | 
8 | 15 | CCCc1cccc(/C=N/NC(=O)CN2CCN(Cc3ccc(C(F)(F)F)cc3)CC2)c1O |  | 
9 | 48 | C=CCc1cccc(/C=N/NC(=O)CN2CCN(Cc3ccc(C#N)cc3)CC2)c1O | 13.7 | 
10 | 64 | O=C(CN1CCN(Cc2ccccc2)CC1)N/N=C/c1cc(F)ccc1O | 17 | 
11 | 49 | CCCc1cc(F)cc(/C=N/NC(=O)CN2CCN(Cc3ccccc3)CC2)c1O | 8.9 | 
12 | 61 | CCCc1cccc(/C=N/NC(=O)CN2CCN(C(=O)c3ccc(C#N)cc3)CC2)c1O | 12.8 | 
13 | 30 | CCCc1cccc(/C=N/NC(=O)CN2CCN(Cc3ccc(C#N)cc3)CC2)c1O | 9 | 
14 | 84 | C=CCc1cccc(/C=N/NC(=O)CN2CCN(Cc3ccc(S(N)(=O)=O)cc3)CC2)c1O |  | Drug uptake (Serum [4]): Not Active
15 | 57 | C=CCc1cc(F)cc(/C=N/NC(=O)CN2CCN(Cc3ccc(F)cc3)CC2)c1O | 10.3 | 
16 | 87 | O=C(CN1CCN(C(=O)c2ccc(C(F)(F)F)cc2)CC1)N/N=C/c1cc(F)ccc1O | 8.7 | Activity (Mus musculus [3]): Non-toxic
17 | 67 | CCCc1cc(F)cc(/C=N/NC(=O)CN2CCN(C(=O)c3ccc(F)cc3)CC2)c1O | 7.5 | Activity (Mus musculus [3]): Toxic
18 | 86 | C=CCc1cccc(/C=N/NC(=O)CN2CCN(C(=O)c3ccc(F)cc3)CC2)c1O | 10.2 | viability at 50 µM (U-937 [5]): 49%; IC50 (EL4): 6.5 µM; Drug uptake (Serum [6]): Active; Kd [7]: 0.00146 µM; Activity (U-937 [8]): 27%; IC50 [9]: 3 µM; Activity (U-937 [10]): 2%; IC50 [11]: 9.3 µM; Activity (U-937 [12]): 22%; bioavailability [13]: 25.6%; Activity (Mus musculus [3]): Non-toxic; Activity [14]: 64%; IC50 (Jurkat): 4 µM; AUC [15]: 1540 ng·h/mL; AUC [16]: 6040 ng·h/mL; beta t1/2 (Mus musculus [17]): 1.49 h
19 | 89 | C=CCc1cccc(/C=N/NC(=O)CN2CCN(C(=O)c3ccccc3)CC2)c1O | 12.1 | 
20 | 65 | C=CCc1cc(F)cc(/C=N/NC(=O)CN2CCN(Cc3ccc(C#N)cc3)CC2)c1O | 12.7 | 
21 | 31 | C=CCc1cccc(/C=N/NC(=O)CN2CCN(Cc3ccc(F)cc3)CC2)c1O | 11.1 | 
22 |  | O=C(CN1CCN(Cc2ccccc2)CC1)N/N=C/c1ccccc1 |  | Kd [7]: > 1000 µM; Activity [14]: 3%

Row | remaining at 3 h, 10 µM [2] [%] | Compound | IC50 [1] [µM] | also measured
23 | 90 | C=CCc1cc(F)cc(/C=N/NC(=O)CN2CCN(C(=O)c3ccc(C(F)(F)F)cc3)CC2)c1O |  | 
24 | 86 | O=C(CN1CCN(C(=O)c2ccc(F)cc2)CC1)N/N=C/c1cc(F)ccc1O | 15.3 | 
25 | 16 | C=CCc1cccc(/C=N/NC(=O)CN2CCN(Cc3ccc(C(F)(F)F)cc3)CC2)c1O |  | 
26 | 88 | N#Cc1ccc(C(=O)N2CCN(CC(=O)N/N=C/c3cc(F)ccc3O)CC2)cc1 | 15.3 | 
27 | 49 | CCCc1cc(F)cc(/C=N/NC(=O)CN2CCN(Cc3ccc(C#N)cc3)CC2)c1O | 11.2 | 
28 | 95 | C=CCc1cc(F)cc(/C=N/NC(=O)CN2CCN(C(=O)c3ccc(C#N)cc3)CC2)c1O |  | Drug uptake (Serum [6]): Active
29 | 66 | CCCc1cc(F)cc(/C=N/NC(=O)CN2CCN(C(=O)c3ccc(C#N)cc3)CC2)c1O |  | Drug uptake (Serum [6]): Active
30 | 62 | CCCc1cc(F)cc(/C=N/NC(=O)CN2CCN(Cc3ccc(S(N)(=O)=O)cc3)CC2)c1O |  | 
31 |  | CN[C@@H]1C[C@H]2O[C@@](C)([C@@H]1OC)n1c3ccccc3c3c4c(c5c6ccccc6n2c5c31)C(=O)NC4 |  | Activity [18]: 100%
32 | 61 | CCCc1cccc(/C=N/NC(=O)CN2CCN(Cc3ccc(S(N)(=O)=O)cc3)CC2)c1O |  | 
33 | 86 | CCCc1cc(F)cc(/C=N/NC(=O)CN2CCN(C(=O)c3ccccc3)CC2)c1O | 12.3 | 
34 | 93 | C=CCc1cc(F)cc(/C=N/NC(=O)CN2CCN(C(=O)c3ccccc3)CC2)c1O | 8.6 | viability at 50 µM (U-937 [5]): 54%; IC50 (EL4): 7.3 µM; Drug uptake (Serum [6]): Active; Kd [7]: 0.00107 µM; Activity (U-937 [8]): 20%; IC50 [9]: 3.4 µM; Activity (U-937 [10]): 7%; IC50 [11]: 10 µM; Activity (U-937 [12]): 19%; bioavailability [13]: 8.5%; Activity (Mus musculus [3]): Non-toxic; Activity [14]: 67%; IC50 (Jurkat): 4.1 µM; AUC [15]: 428 ng·h/mL; AUC [16]: 4850 ng·h/mL; beta t1/2 (Mus musculus [17]): 2.008 h
35 | 49 | C=CCc1cc(F)cc(/C=N/NC(=O)CN2CCN(Cc3ccc(C(F)(F)F)cc3)CC2)c1O |  | 
36 | 71 | CCCc1cccc(/C=N/NC(=O)CN2CCN(C(=O)c3ccccc3)CC2)c1O | 9.4 | 
37 | 64 | CCCc1cc(F)cc(/C=N/NC(=O)CN2CCN(C(=O)c3ccc(C(F)(F)F)cc3)CC2)c1O |  | 
38 | 69 | CCCc1cccc(/C=N/NC(=O)CN2CCN(C(=O)c3ccc(F)cc3)CC2)c1O | 7.3 | 
39 | 30 | O=C(CN1CCN(Cc2ccc(C(F)(F)F)cc2)CC1)N/N=C/c1cc(F)ccc1O | 4.7 | 
40 | 24 | CCCc1cccc(/C=N/NC(=O)CN2CCN(Cc3ccc(F)cc3)CC2)c1O | 10 | 
41 | 64 | CCCc1cccc(/C=N/NC(=O)CN2CCN(C(=O)c3ccc(C(F)(F)F)cc3)CC2)c1O |  | 
42 | 30 | CCCc1cccc(/C=N/NC(=O)CN2CCN(Cc3ccccc3)CC2)c1O | 9.6 | 
43 | 56 | C=CCc1cc(F)cc(/C=N/NC(=O)CN2CCN(Cc3ccccc3)CC2)c1O | 9.5 | 

Row | Compound | remaining at 3 h, 10 µM [2] [%] | IC50 [1] [µM] | also measured
44 | C=CCc1cccc(/C=N/NC(=O)CN2CCN(Cc3ccccc3)CC2)c1O [PAC-1] | 38 | 10.2 | viability at 50 µM (U-937 [5]): 54%; IC50 (EL4): 6.5 µM; Kd [7]: 0.00128 µM; Activity (U-937 [8]): 22%; IC50 [9]: 3 µM; Activity (U-937 [10]): 5%; Drug metabolism (Liver microsome): metabolite_detected; Drug uptake (Serum [4]): Not Active; IC50 [11]: 10 µM; Activity (U-937 [12]): 19%; bioavailability [13]: 15.1%; Activity (Mus musculus [3]): Toxic; Activity [14]: 87%; IC50 (Jurkat): 4.4 µM; AUC [15]: 527 ng·h/mL; AUC [16]: 3510 ng·h/mL; half-life [19]: 2.1 h; beta t1/2 (Mus musculus [17]): 0.41 h
